From ChEMBL document CHEMBL1125040, “Reversible inhibitors of the gastric (H+/K+)-ATPase. 1. 1-Aryl-4-methylpyrrolo[3,2-c]quinolines as conformationally restrained analogues of 4-(arylamino)quinolines” (J Med Chem, 1990) come the findings set out here.

For one series, the species on record is Sus scrofa. The series can be described thus: In vitro inhibition of [14C]-aminopyrine accumulation was determined in gastric vesicles of pig with outside vesicle pH 7. The conditions noted are these: Stomach.
Series [1] deals with Rattus norvegicus. The series can be described thus: In vivo inhibition of rat gastric secretion was determined at a dose of 10 uM/kg. The format is functional, Stomach. Put shortly:
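Pentagastrin-stimulated lumen-perfused rats given a single iv bolus of 10 μmol/kg. Acid output measured in the gastric perfusate. Percent inhibition taken at peak inhibition relative to the secretory plateau immediately before dosing; mean of four rats ± SEM.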

Series [2] is described as follows: pKa value was determined. The format is physicochemical.
Series [3] deals with Rattus norvegicus. The series can be described thus: In vivo antisecretory activity was determined for inhibition of gastric secretion in rat. The format is functional. The note with it: Stomach. Put shortly: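 Lumen-perfused rat stimulated with pentagastrin; compound given as iv bolus; acid output measured in gastric perfusate. Percent inhibition taken at peak inhibition versus secretory plateau just before dosing.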

In series [4] the test system is Rattus norvegicus. The series can be described thus: In vivo antisecretory activity was determined for inhibition of gastric secretion in rat; rats died at doses giving less than 50% inhibition. The format is organism-based, Stomach.

As usually defined, the IC50 is the midpoint of a concentration-inhibition curve. A high value points to weaker potency. Usually Inhibition stands for the share of the control response that was lost under treatment. On to `COc1ccc(N2CCc3c(C)nc4ccccc4c32)c(C)c1`, for which half-maximal inhibition in the series filed under Sus scrofa (IC50) was put at 26 nM. Moreover, the Inhibition in the series on Rattus norvegicus [1] was found to be 51%. Turning to `Cc1ccccc1N1CCc2c(C)nc3ccccc3c21`, the midpoint of inhibition in the series filed under Sus scrofa, the IC50, lay at 28 nM. The same molecule showed an Inhibition in the series on Rattus norvegicus [1] of 42%.

For `Cc1ccccc1N1CCc2c1c1ccccc1[n+]([O-])c2C`, the Inhibition with Rattus norvegicus [1] is listed as 40%. Take `COc1cccc2c3c(cnc12)CCCN3c1ccccc1C`: the IC50 in the series filed under Sus scrofa was determined as 110 nM. Besides, the Inhibition with Rattus norvegicus [1] is given as 21%. `Cc1cccc(C)c1N1CCc2c(C)nc3ccccc3c21` returned an Inhibition in the series on Rattus norvegicus [1] of 18%.

One may read the pKa as the negative logarithm of the acid dissociation constant. Higher therefore signals a group that holds its proton tightly. The term ED50 denotes the dose at which the effect has come halfway, by size or by number of responders. In series [2], `COc1cccc2c1nc(C)c1ccn(-c3ccccc3C)c12` returned a pKa of 7.4. For the same molecule, the half-maximal inhibitory concentration (IC50) in the series listed under Sus scrofa is 34 nM. Moreover, the ED50 in the series with Rattus norvegicus [3] worked out at 7.1 µmol/kg. In the series on Rattus norvegicus [1], this molecule came in with an Inhibition of 48%. Regarding `COc1cccc2c3c(c(C)nc12)CCN3c1ccccc1`, the IC50 in the series listed under Sus scrofa came out at 84 nM. For the same molecule, in the series with Rattus norvegicus [4], the ED50 entry is listed as “Toxic”. Moreover, the Inhibition in the series with Rattus norvegicus [1] was 17%. In the case of `COc1cccc2c3c(c(C)[n+](C)c12)CCN3c1ccccc1C`, 2400 nM corresponded to half-maximal inhibition in the series listed under Sus scrofa (IC50). In the case of `COc1cccc2c3c(c(C)nc12)CCN3c1ccccc1C`, the pKa in series [2] is 9.5. The same molecule returned a half-inhibitory concentration (IC50) in the series filed under Sus scrofa of 36 nM. The molecule also had a 50% effective dose (ED50) with Rattus norvegicus [3] of 19.8 µmol/kg.

Turning to `Cc1nc2c(OCc3ccccc3)cccn2c1CC#N`, in the series filed under Sus scrofa, the half-maximal inhibitory concentration (IC50) turned out to be 13 nM. In the series with Rattus norvegicus [3], the ED50 was 0.31 µmol/kg. In the series with Rattus norvegicus [3], `COc1ccc2[nH]c([S+]([O-])Cc3ncc(C)c(OC)c3C)nc2c1` (centres undefined) [OMEPRAZOLE] registered an ED50 of 0.45 µmol/kg. For the molecule `COc1ccc(N2CCc3c(C)nc4c(OC)cccc4c32)c(C)c1`, the Inhibition in the series with Rattus norvegicus [1] was found to be 45%. `Cc1ccccc1-n1nnc2cnc3ccccc3c21` came in with a half-inhibitory concentration (IC50) in the series filed under Sus scrofa greater than 30000 nM.

In the series listed under Sus scrofa, `CCOC(=O)c1cnc2c(OC)cccc2c1Nc1ccccc1C` yielded an IC50 of 37 nM. In the series on Rattus norvegicus [3], it took a dose of 8.2 µmol/kg to reach the 50% effect level (ED50).

On to `COc1ccccc1N1CCc2c(C)nc3c(OC)cccc3c21`, for which the 50% inhibitory concentration (IC50) in the series filed under Sus scrofa is 230 nM. Besides, the ED50 entry in the series with Rattus norvegicus [4] is recorded as “Toxic”.

Regarding `Cc1ccccc1-n1cnc2cnc3ccccc3c21`, the half-inhibitory concentration (IC50) in the series listed under Sus scrofa was determined as 2230 nM. For `Cc1ccccc1N1CCc2c(C)nc3c(O)cccc3c21`, the midpoint of inhibition in the series listed under Sus scrofa, the IC50, lay at 61 nM. Besides, the Inhibition in the series with Rattus norvegicus [1] was found to be 23%.

On to `COc1cccc2c3c(c(C)nc12)CCN3Cc1ccccc1`, for which half-maximal inhibition in the series listed under Sus scrofa (IC50) was put at 1600 nM. In the series on Rattus norvegicus [4], the ED50 entry is given as “Toxic”. This molecule gave an Inhibition in the series with Rattus norvegicus [1] of 0%.

`Cc1cc(O)ccc1N1CCc2c(C)nc3ccccc3c21` yielded an Inhibition in the series on Rattus norvegicus [1] of 41%. In the case of `Cc1ccccc1-n1c(S)nc2cnc3ccccc3c21`, in the series filed under Sus scrofa, the IC50 is greater than 30000 nM.

In the case of `Cc1ccccc1N1CCc2c(C)nc3c(F)cccc3c21`, in the series with Rattus norvegicus [1], the Inhibition was found to be 26%. Take `Cc1ccccc1N1CCc2c(C)nc3c(C)cccc3c21`: in the series filed under Sus scrofa, the 50% inhibitory concentration (IC50) worked out at 28 nM. The Inhibition in the series with Rattus norvegicus [1] is given as 43%.
